Reference: article PMC7437931 (Journal of medicinal chemistry, 2020)
*1 amine or outer side, *2 acyl side, *3 side chain or, on linkers, in order; H or OH if unused. Where a SMILES comes first, the peptide text is derived from it. Bridges are numbered along the chain shown (N, C = ends). Triazole bridges read from a SMILES are 1,4-linked. [ ]: non-standard residue; d: D form. The star is where a group is joined. RhodamineB = CCN(CC)c1ccc2c(-c3ccccc3C(=O)*)c3ccc(=[N+](CC)CC)cc-3oc2c1; Lys(N3) = [N-]=[N+]=NCCCC[C@H](N)C(=O)O; NMeGABA = CN(CCCC(=O)[*:2])[*:1]; Pra = C#CC[C@H](N)C(=O)O

What was measured:
[1] = tested on: Fluo-N5 (N-terminal scrambled epitope); assay: FRET binding assay with partially scrambled epitope N5; details: 100 nM Fluo-epitope variation
Outline: (§1)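 Fluorescein-labelled epitope held at 100 nM final and mixed with a concentration series of rhodamine-tagged cyclic peptide. Mixtures were incubated 30 min, then FRET intensity was read on a microplate reader. Each point used individually prepared triplicate samples.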

[2] = tested on: Fluo-M5 (middle segment scrambled epitope); assay: FRET binding assay with partially scrambled epitope M5; details: 100 nM Fluo-epitope variation
Outline: as §1

[3] = target: D570-A583 epitope of proMMP2 (Fluo-epitope) (Homo sapiens, UniProt P08253); assay: FRET binding assay; details: 100 nM Fluo-epitope, varying Rhod-peptide
Outline: as §1

[4] = tested on: Fluo-C5 (C-terminal scrambled epitope); assay: FRET binding assay with partially scrambled epitope C5; details: 100 nM Fluo-epitope variation
Outline: as §1

[5] = target: Fluo-epitope (fluorescein-labeled D570-A583 epitope of proMMP2) (human); assay: FRET or BRET

Kd [5] [nM]	Compound	binding to scrambled epitope N5 (FRET) [1]	binding to scrambled epitope M5 (FRET) [2]	binding affinity to the epitope (FRET) [3]	binding to scrambled epitope C5 (FRET) [4]
–	CCN(CC)c1ccc2c(-c3ccccc3C(=O)N(C)CCCC(=O)N[C@H]3Cc4cn(nn4)CCCC[C@@H](C(N)=O)NC(=O)[C@H](Cc4ccc(O)cc4)NC(=O)[C@@H]4CCCN4C(=O)[C@H](Cc4c[nH]cn4)NC(=O)[C@@H]4CCCN4C(=O)[C@H](Cc4c[nH]c5ccccc45)NC3=O)c3ccc(=[N+](CC)CC)cc-3oc2c1 [Rhod-cy(WPHPY)] (RhodamineB-[NMeGABA][Pra]WPHPY[Lys(N3)]-NH2; triazole 2-8; N-terminus assumed)	retained the binding affinity	retained the binding affinity	highest binding affinity	not able to bind
1	cy(WPHPY) (peptide)	–	–	–	–
